Converted amounts (≈) assume the structure as drawn. “And” between values parts separate entries of the source, which are not always exact repeats. Identical values can stand only once.
Legend:
PCE [1] = test: DEHP hydrolysis to MEHP by PCE; type: in vitro ADME, porcine; settings: 127 vs 1.08 pmol min^-1 mg protein^-1
PCE [2] = settings: DEHP 50 μM; cited from earlier work
[3] = Solubility limit of TBB in incubation buffer; type: physicochemical; settings: potassium phosphate buffer, pH 7.4
Procedure, shortened: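 Practical upper limit judged from kinetics incubations in 100 mM potassium phosphate (pH 7.4), glass tubes, shaking at 37°C, 10 min, nine concentrations 0.0078–31.1 μM. Dosing concentrations checked by LC/MS/MS (negative APCI, C18 column, isocratic 98% methanol). Limit taken as the highest concentration without unacceptably high variability in measured substrate concentration.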

[4] = test system: hepatic porcine carboxylesterase; test: Metabolism in purified hepatic porcine carboxylesterase; type: in vitro ADME; settings: Michaelis-Menten model, 10-min incubations
[5] = cited from earlier work
[6] = test system: fathead minnows (Pimephales promelas); settings: dietary exposure to commercial mixture containing TBB and TBPH; cited from earlier work
[7] = TBB/TBPH metabolism in human liver microsomes; type: in vitro ADME
Phase II metabolism [8] = type: in vitro ADME, human; settings: HLM; for Phase II metabolites detected (glucuronidation): 2 mM UDPGA, alamethicin, MgCl2, 90 min; for loss of parent compound during Phase II incubation: glucuronidation cofactors, 90 min
Phase II metabolism [9] = type: in vitro ADME, human; settings: cytosol, 90 min; for Phase II metabolites detected (sulfation, glutathione conjugation): PAPS or reduced glutathione; for loss of parent compound during Phase II incubation: sulfation / glutathione cofactors

## CCCCC(CC)COC(=O)c1ccccc1C(=O)OCC(CC)CCCC (stereo not drawn) [DEHP, bis(2-ethylhexyl) phthalate]
PCE [1]
  DEHP hydrolysis rate relative to TBPH hydrolysis rate in PCE: approximately 100 times
PCE [2]
  MEHP formation rate from DEHP in PCE: 127 pmol min^-1 mg protein^-1

## CCCCC(CC)COC(=O)c1cc(Br)c(Br)c(Br)c1Br (stereo not drawn) [TBB, 2-ethylhexyl-2,3,4,5-tetrabromobenzoate]
[3]
  solubility: ~30 µM (≈ 16.5 µg/mL)
[4]
  Vmax for TBBA formation in PCE: 24.4 ± 2.6 nmol min^-1 mg protein^-1
[4]; read-out: Km for TBBA formation in PCE
  Km: 9.3 µM and ~10 µM
[5]
  estimated log KOW: 8.8
[6]
  metabolism in fathead minnows: metabolized to form unidentified brominated metabolites
[7]; 60-min incubation, HLM 40 μg protein mL^-1, TBB 27.1 ± 1.3 μM
  decrease of TBB during incubation (amount): ~2.9 nmol
[7]; 60-min incubations with HLM, metabolite identification, GC/MS
  reduction in the concentration of TBB: 79.9 ± 4.6%
[7]; Michaelis-Menten model, 10-min incubations, 40 μg protein mL^-1, TBB 0.0078–31.1 μM
  Vmax for TBBA formation in HLM: 0.644 ± 0.144 nmol min^-1 mg protein^-1
[7]; NADPH 0, 0.3, 3.0 and 30 mM, data not shown
  effect of NADPH on the formation rate of TBBA: did not significantly affect
[7]; both, human, pH 7.4, Km for TBBA formation in HLM, Michaelis-Menten model, 10-min incubations, 40 μg protein mL^-1, TBB 0.0078–31.1 μM
  Km at 10 min: 11.1 ± 3.9 µM
[7]; read-out: Km for TBBA formation in HLM, Michaelis-Menten model, 10-min incubations, 40 μg protein mL^-1, TBB 0.0078–31.1 μM
  Km: ~10 µM

## O=C(O)c1cc(Br)c(Br)c(Br)c1Br [TBBA, 2,3,4,5-tetrabromobenzoic acid]
Phase II metabolism [8]
  Phase II metabolites detected (glucuronidation): no Phase II metabolites were detected
  loss of parent compound during Phase II incubation: no significant losses
Phase II metabolism [9]
  Phase II metabolites detected (sulfation, glutathione conjugation): no Phase II metabolites were detected
  loss of parent compound during Phase II incubation: no significant losses

## CCCCC(CC)COC(=O)c1c(Br)c(Br)c(Br)c(Br)c1C(=O)O (stereo not drawn) [TBMEHP, mono(2-ethylhexyl) 2,3,4,5-tetrabromophthalate]
Phase II metabolism [8]
  Phase II metabolites detected (glucuronidation): no Phase II metabolites were detected
  loss of parent compound during Phase II incubation: no significant losses
Phase II metabolism [9]
  Phase II metabolites detected (sulfation, glutathione conjugation): no Phase II metabolites were detected
  loss of parent compound during Phase II incubation: no significant losses

— paper PMC3398233 (Chemical Research in Toxicology, 2012)
